In ChEMBL document CHEMBL4118021, “Studies of TAK1-centered polypharmacology with novel covalent TAK1 inhibitors” (Bioorg Med Chem, 2017) one finds IC50, inhibition and Activity data, which are given here for 3 compounds.

SMILES strings stand for the structures. Activity calls are given as the source filed them. The calls are words filed in the database; no cut-off is given here.

The nature of assay [1]: Antiproliferative activity against human SW156 cells harboring wild type KRAS after 72 hrs by CellTiter-Glo assay. Type of assay: functional, cell-based. Background: ATP-based viability assays read luminescence as a measure of living cells.
Assay [2] concerns the target Tyrosine-protein kinase ZAP-70 (Homo sapiens) (UniProt P43403). The assay is described as follows: Inhibition of ZAP70 in human SKCO1 cells at 1 uM after 4 hrs using biotin labeled ISDFGLSKALGADDSYYTAR probe by mass-spectrometric analysis relative to control. It is filed as cell-based.
The target in assay [3] is T1, Dual specificity mitogen-activated protein kinase kinase 3 (Homo sapiens) (UniProt P46734).
T1 sequence (whole entry): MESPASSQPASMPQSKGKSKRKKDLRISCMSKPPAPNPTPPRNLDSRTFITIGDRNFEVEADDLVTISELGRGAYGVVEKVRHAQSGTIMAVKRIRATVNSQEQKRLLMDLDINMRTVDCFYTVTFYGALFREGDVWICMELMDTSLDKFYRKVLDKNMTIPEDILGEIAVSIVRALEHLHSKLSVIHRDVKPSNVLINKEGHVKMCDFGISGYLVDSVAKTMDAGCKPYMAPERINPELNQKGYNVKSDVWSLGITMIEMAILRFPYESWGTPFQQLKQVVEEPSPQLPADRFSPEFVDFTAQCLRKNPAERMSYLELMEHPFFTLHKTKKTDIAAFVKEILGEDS
The assay is described as follows: Inhibition of MAP2K3 in human SKCO1 cells at 1 uM after 4 hrs using biotin labeled DVKPSNVLINK probe by mass-spectrometric analysis relative to control. Type of assay: cell-based.

Assay [4] deals with Mitogen-activated protein kinase kinase kinase kinase 5 (Homo sapiens) (UniProt Q9Y4K4). The assay is described as follows: Inhibition of KHS1 in human SKCO1 cells at 1 uM after 4 hrs using biotin labeled NVHTGELAAVKIIK probe by mass-spectrometric analysis relative to control. Type of assay: cell-based.
The target of assay [5] is Serine/threonine-protein kinase greatwall (Homo sapiens) (UniProt Q96GX5). The assay is described as follows: Inhibition of MASTL in human SKCO1 cells at 1 uM after 4 hrs using biotin labeled LYAVKVVK probe by mass-spectrometric analysis relative to control. It is filed as cell-based.
Sequence of Serine/threonine-protein kinase greatwall (Homo sapiens) (Q96GX5 whole entry): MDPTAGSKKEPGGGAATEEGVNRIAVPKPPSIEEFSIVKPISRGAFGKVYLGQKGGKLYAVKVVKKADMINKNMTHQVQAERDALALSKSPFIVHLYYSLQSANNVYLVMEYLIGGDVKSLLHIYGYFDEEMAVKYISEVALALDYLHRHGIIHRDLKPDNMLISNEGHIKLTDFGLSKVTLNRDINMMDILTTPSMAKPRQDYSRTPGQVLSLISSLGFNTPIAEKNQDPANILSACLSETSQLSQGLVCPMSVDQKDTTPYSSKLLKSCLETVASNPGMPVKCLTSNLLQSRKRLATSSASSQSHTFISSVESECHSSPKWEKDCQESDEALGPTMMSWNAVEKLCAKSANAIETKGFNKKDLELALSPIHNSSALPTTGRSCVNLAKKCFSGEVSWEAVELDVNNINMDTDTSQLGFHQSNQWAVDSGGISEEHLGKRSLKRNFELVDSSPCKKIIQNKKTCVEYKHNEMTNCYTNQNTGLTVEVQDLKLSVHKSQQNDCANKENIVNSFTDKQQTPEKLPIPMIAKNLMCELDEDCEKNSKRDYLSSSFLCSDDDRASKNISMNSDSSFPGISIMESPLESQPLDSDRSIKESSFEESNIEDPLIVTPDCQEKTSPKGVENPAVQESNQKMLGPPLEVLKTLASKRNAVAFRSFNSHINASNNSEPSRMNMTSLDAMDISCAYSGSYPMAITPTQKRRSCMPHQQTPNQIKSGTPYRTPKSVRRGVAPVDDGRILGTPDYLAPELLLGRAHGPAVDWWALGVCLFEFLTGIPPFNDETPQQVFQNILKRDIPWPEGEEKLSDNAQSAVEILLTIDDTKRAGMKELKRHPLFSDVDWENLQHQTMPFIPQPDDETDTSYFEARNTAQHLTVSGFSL
The next assay has as its system MOLM-14. The assay is described as follows: Antiproliferative activity against human MOLM14 cells harboring FLT3-ITD mutant at […] to […] nM after 72 hrs by CellTiter-Glo assay. Type of assay: functional, cell-based.
Assay [6] concerns the target SRSF protein kinase 1 (Homo sapiens) (UniProt Q96SB4). The assay is described as follows: Inhibition of SRPK1 in human SKCO1 cells at 1 uM after 4 hrs using biotin labeled IIHTDIKPENILLSVNEQYIR probe by mass-spectrometric analysis relative to control. Type of assay: cell-based. In outline:
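Live SK-CO-1 cells exposed to compound at 1 μM or DMSO for 4 h (KiNativ). Lysates then labeled with lysine-reactive ATP/ADP-biotin probe, and probe-labeled kinase peptides quantified by mass spectrometry. Percent inhibition of probe-dependent recovery calculated relative to DMSO-treated cells.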

Assay [7] deals with Mitogen-activated protein kinase 10 (Homo sapiens) (UniProt P53779). Briefly: Inhibition of JNK3 in human SKCO1 cells at 1 uM after 4 hrs using biotin labeled DLKPSNIVVK probe by mass-spectrometric analysis relative to control. Type of assay: cell-based.
The target in assay [8] is Receptor tyrosine-protein kinase erbB-2 (Homo sapiens) (UniProt P04626). Briefly: Inhibition of HER2/ErbB2 in human SKCO1 cells at 1 uM after 4 hrs using biotin labeled GIWIPDGENVKIPVAIKVLR probe by mass-spectrometric analysis relative to control. Type of assay: cell-based.
In assay [9] the target is T2, Mitogen-activated protein kinase kinase kinase 7 (Homo sapiens, UniProt O43318).
T2 sequence (O43318 whole entry): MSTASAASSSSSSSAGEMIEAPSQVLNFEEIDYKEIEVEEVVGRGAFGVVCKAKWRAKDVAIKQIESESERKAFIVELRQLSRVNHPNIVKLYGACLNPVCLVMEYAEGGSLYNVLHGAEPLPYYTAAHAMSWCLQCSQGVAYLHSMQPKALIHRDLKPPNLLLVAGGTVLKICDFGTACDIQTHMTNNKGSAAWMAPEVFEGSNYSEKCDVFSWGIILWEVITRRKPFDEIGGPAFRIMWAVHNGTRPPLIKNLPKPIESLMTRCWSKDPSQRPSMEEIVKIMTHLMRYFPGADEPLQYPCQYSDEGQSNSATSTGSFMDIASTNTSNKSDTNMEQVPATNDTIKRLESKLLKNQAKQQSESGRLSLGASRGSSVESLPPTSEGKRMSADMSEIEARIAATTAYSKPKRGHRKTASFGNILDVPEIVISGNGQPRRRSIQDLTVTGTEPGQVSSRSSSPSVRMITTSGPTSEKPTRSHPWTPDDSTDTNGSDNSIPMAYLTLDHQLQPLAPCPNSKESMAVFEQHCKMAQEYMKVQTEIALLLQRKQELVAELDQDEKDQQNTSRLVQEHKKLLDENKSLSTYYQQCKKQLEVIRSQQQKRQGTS
Briefly: Inhibition of TAK1 (unknown origin) by LanthaScreen assay. (In TR-FRET formats the signal depends on donor and acceptor labels being close together.)

Assay [10] concerns MAP4K2 / germinal center kinase (Homo sapiens). Briefly: Inhibition of GCK in human SKCO1 cells at 1 uM after 4 hrs using biotin labeled DIKGANLLLTLQGDVK probe by mass-spectrometric analysis relative to control.
The target of assay [11] is Serine/threonine-protein kinase A-Raf (Homo sapiens) (UniProt P10398). Briefly: Inhibition of ARAF in human SKCO1 cells at 1 uM after 4 hrs using biotin labeled DLKSNNIFLHEGLTVK probe by mass-spectrometric analysis relative to control. It is filed as cell-based.
Sequence of Serine/threonine-protein kinase A-Raf (Homo sapiens) (P10398 whole entry): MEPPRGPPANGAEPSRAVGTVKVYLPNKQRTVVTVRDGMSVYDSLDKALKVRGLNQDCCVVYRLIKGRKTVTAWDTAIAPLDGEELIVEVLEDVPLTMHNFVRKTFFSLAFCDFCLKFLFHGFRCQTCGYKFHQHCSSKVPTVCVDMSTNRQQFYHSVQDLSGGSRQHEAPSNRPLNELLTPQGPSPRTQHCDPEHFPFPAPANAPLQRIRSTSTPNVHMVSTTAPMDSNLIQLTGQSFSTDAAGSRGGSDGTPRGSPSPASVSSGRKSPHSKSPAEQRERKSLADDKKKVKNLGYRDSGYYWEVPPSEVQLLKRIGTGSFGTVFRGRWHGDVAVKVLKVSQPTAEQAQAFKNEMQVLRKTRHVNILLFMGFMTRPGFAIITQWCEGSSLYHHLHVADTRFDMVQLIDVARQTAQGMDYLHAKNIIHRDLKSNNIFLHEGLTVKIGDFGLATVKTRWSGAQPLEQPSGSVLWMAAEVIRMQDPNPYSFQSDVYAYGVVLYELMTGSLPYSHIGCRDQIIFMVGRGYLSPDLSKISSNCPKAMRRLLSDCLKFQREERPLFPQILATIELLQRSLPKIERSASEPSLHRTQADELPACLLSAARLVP
For assay [12], the target named is Tyrosine-protein kinase FRK (Homo sapiens) (UniProt P42685). Briefly: Inhibition of FRK in human SKCO1 cells at 1 uM after 4 hrs using biotin labeled HEIKLPVK probe by mass-spectrometric analysis relative to control. Type of assay: cell-based.
Sequence of Tyrosine-protein kinase FRK (Homo sapiens) (P42685 whole entry): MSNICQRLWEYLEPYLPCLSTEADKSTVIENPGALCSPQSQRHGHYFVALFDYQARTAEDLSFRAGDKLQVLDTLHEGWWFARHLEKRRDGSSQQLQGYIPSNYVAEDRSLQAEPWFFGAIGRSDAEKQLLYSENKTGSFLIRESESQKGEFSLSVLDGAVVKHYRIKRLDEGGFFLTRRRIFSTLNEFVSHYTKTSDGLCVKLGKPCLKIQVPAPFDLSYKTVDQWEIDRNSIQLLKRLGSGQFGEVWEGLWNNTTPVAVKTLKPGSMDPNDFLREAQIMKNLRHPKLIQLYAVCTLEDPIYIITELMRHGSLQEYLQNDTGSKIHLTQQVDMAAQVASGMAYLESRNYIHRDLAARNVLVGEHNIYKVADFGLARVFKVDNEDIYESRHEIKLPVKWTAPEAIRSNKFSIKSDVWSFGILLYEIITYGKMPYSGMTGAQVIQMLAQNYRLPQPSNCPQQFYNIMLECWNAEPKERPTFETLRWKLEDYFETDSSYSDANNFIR
Assay [13] concerns the target T3, Mitogen-activated protein kinase kinase kinase 7 (Homo sapiens) (UniProt O43318).
T3 sequence (whole entry): T2 sequence (O43318 whole entry)
Conditions: 0.6 uM.

In assay [14] the target is T3, Mitogen-activated protein kinase kinase kinase 7 (Homo sapiens). Conditions: 0.6 uM. The source holds these as a separate data set.
For assay [15], the target named is Wee1-like protein kinase (Homo sapiens) (UniProt P30291). Briefly: Inhibition of Wee1 in human SKCO1 cells at 1 uM after 4 hrs using biotin labeled YIHSMSLVHMDIKPSNIFISR probe by mass-spectrometric analysis relative to control. Type of assay: cell-based. Summed up:
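Live SK-CO-1 cells treated 4 h at 1 μM (DMSO control); cells lysed and lysates labeled with lysine-reactive ATP/ADP-biotin probe (KiNativ); probe-labeled kinase peptides quantified by mass spectrometry; inhibition expressed as percent reduction in probe-dependent recovery versus DMSO-treated cells.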

Assay [16] addresses Serine/threonine-protein kinase ATR (Homo sapiens) (UniProt Q13535). Briefly: Inhibition of ATR in human SKCO1 cells at 1 uM after 4 hrs using biotin labeled FYIMMCKPK probe by mass-spectrometric analysis relative to control. Type of assay: cell-based.
Assay [17] deals with Phosphatidylinositol 3-kinase catalytic subunit type 3 (Homo sapiens) (UniProt Q8NEB9). The assay is described as follows: Inhibition of PIK3C3 in human SKCO1 cells at 1 uM after 4 hrs using biotin labeled TEDGGKYPVIFKHGDDLRQDQLILQIISLMDK probe by mass-spectrometric analysis relative to control. It is filed as cell-based.
Sequence of Phosphatidylinositol 3-kinase catalytic subunit type 3 (Homo sapiens) (Q8NEB9 whole entry): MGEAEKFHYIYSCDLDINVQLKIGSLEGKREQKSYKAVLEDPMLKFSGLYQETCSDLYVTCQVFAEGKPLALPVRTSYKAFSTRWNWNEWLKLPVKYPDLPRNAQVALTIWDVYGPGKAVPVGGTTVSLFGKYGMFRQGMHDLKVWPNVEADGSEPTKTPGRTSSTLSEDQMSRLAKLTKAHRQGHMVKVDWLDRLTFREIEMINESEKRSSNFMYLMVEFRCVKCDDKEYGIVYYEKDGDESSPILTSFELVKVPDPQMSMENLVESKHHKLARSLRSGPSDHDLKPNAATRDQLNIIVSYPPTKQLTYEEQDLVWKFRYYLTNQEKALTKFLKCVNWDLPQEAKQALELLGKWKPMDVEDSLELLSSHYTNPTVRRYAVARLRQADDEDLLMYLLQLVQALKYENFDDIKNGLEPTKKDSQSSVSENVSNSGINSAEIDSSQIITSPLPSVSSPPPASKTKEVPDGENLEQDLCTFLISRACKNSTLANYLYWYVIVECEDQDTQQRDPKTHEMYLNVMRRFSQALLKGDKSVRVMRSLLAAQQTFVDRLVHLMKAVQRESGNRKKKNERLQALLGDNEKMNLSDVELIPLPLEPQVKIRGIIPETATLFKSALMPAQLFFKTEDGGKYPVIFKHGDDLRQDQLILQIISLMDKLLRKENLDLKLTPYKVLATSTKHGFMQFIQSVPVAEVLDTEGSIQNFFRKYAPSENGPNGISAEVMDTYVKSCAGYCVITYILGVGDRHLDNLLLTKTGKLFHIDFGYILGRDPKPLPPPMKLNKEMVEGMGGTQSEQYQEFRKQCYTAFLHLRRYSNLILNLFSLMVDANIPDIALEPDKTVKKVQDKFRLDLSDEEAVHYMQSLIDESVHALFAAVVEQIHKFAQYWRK
For assay [18], the target named is Serine/threonine-protein kinase Sgk3 (Homo sapiens) (UniProt Q96BR1). Briefly: Inhibition of SGK3 in human SKCO1 cells at 1 uM after 4 hrs using biotin labeled FYAVKVLQK probe by mass-spectrometric analysis relative to control. It is filed as cell-based.
Sequence of Serine/threonine-protein kinase Sgk3 (Homo sapiens) (Q96BR1 whole entry): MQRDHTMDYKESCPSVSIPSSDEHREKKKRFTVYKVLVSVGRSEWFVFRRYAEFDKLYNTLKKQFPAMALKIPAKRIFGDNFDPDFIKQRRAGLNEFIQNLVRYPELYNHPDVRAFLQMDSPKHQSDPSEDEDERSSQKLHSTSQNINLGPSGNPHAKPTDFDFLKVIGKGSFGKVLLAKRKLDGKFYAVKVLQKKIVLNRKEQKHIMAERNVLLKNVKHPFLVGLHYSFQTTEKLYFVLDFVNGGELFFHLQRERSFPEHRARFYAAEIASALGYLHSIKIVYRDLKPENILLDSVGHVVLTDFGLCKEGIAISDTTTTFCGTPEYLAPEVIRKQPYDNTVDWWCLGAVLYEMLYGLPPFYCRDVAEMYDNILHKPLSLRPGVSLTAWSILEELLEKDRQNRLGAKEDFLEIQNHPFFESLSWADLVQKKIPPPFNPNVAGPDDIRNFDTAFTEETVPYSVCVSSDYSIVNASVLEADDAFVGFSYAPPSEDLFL

Sequence of SRSF protein kinase 1 (Homo sapiens) (Q96SB4 whole entry): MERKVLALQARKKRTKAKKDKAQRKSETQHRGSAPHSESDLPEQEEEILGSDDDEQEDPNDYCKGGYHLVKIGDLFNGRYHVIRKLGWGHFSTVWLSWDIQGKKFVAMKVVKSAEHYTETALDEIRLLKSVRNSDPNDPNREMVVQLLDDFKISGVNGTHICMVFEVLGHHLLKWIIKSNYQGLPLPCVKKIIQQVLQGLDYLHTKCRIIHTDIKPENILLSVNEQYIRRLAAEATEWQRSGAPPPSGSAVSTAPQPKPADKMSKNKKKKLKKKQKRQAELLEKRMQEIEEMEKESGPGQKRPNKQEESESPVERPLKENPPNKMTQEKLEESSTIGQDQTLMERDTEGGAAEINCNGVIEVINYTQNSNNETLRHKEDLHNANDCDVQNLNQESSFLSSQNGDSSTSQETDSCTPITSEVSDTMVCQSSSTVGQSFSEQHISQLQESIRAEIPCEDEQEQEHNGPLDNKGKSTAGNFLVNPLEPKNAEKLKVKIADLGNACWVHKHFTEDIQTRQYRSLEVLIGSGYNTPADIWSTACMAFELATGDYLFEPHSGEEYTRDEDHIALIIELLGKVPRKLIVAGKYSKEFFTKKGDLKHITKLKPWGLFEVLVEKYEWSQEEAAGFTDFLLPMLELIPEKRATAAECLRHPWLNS
Sequence of Tyrosine-protein kinase ZAP-70 (Homo sapiens) (P43403 whole entry): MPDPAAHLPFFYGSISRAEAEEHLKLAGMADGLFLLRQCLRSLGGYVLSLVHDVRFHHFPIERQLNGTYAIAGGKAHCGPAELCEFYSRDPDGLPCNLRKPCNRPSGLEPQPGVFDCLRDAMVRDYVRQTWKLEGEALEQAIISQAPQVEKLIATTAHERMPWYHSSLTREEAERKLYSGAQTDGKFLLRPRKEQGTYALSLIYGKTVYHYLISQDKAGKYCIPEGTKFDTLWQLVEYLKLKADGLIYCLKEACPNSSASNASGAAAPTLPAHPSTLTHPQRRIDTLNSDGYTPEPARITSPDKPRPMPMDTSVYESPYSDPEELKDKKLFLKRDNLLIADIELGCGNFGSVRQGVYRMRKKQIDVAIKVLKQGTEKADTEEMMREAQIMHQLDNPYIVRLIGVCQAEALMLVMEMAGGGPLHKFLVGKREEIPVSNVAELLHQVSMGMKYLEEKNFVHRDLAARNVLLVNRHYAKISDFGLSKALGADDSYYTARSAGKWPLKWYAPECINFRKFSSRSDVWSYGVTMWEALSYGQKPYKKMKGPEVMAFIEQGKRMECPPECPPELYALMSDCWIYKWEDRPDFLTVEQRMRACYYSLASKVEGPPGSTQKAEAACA

With `C=CC(=O)Nc1ccccc1Oc1nc(Nc2cnn(CCOC)c2)ncc1Cl`, the IC50 (usually the concentration that inhibits the measured activity by half) in assay [1] came to 3020 nM; in [9], 2.4 nM. In addition, the inhibition – broadly, the relative decrease from the control value, in per cent – in [2] is 34.1%; in assay [3], 10.9%; in assay [4], -4.6%; in assay [5], 41.3%; in assay [6], -6.1%; in [7], 0.8%. Moreover, the inhibition in assay [8] is -2.2%; in assay [10], 34.3%. In addition, in the assay on MOLM-14, the outcome was Active.
For `COc1cc(O)c2c(c1)/C=C/C[C@H](O)[C@H](O)C(=O)/C=C\C[C@H](C)OC2=O`, it took 2020 nM to reach half-maximal inhibition in assay [1] (IC50). The inhibition was 85.5% in assay [11]; -9.6% in assay [12]; 63.6% in assay [2]; 33.5% in [3]; 3% in assay [15]; 51.7% in assay [5]. Besides, the inhibition in assay [16] was 2%; in assay [17], 15.1%; in assay [8], 14.5%; in [18], -1.4%. For the same compound, the inhibition entry in assay [13] and in assay [14] was “Active” throughout.
Turning to `C=CC(=O)Nc1ccccc1Nc1nc(Nc2ccc(N3CCN(C)CC3)cc2)ncc1Cl`, the inhibition in assay [11] is 57%; in assay [12] it was 39.2%; in assay [15], 79%; in [4], 14.8%; in [16] it was -8.1%; in assay [6], 2.9%. Moreover, the inhibition in assay [17] is 21.1%; in assay [7] it was 70%; in [18] it was -2.7%; in [10] it was 37.1%. Besides, the inhibition result in assay [13] and in assay [14] was “Active” in each case. Moreover, the outcome in the assay on MOLM-14 was Active. Also, in [9], half-maximal inhibition (IC50) required 50 nM.
